# Experimental data as given in ChEMBL document CHEMBL1136237, “2-piperidin-4-yl-benzimidazoles with broad spectrum antibacterial activities” (2003).
# Experiments:
# Staphylococcus aureus = experiment: Antibacterial activity determined against Staphylococcus aureus; format: functional
# Method in brief: (§1)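 Broth microdilution: an overnight-culture bacterial suspension was added to compound in 2.5% DMSO in water, giving a final inoculum of about 10^2–10^3 CFU/well. Plates were incubated 20–24 h at 37 °C, and growth relative to a no-compound control was read as A595. MIC was given as a range: complete inhibition at the upper concentration, viable cells at the lower.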
# Enterococcus faecalis [1] = experiment: Antibacterial activity determined against Enterococcus faecalis ATCC 4200; format: functional; method in brief: as §1
# Enterococcus faecalis [2] = experiment: Antibacterial activity determined against Enterococcus faecalis ATCC 11823; format: functional; method in brief: as §1
# Enterococcus faecalis [3] = experiment: Antibacterial activity determined against Enterococcus faecalis ATCC 828; format: functional; method in brief: as §1
# Enterococcus faecium [4] = experiment: Antibacterial activity determined against Enterococcus faecium ATCC 882; format: functional; method in brief: as §1
# Enterococcus faecalis [5] = experiment: Antibacterial activity determined against Enterococcus faecalis ATCC 23241; format: functional; method in brief: as §1
# Enterococcus faecalis [6] = experiment: Anti-bacterial activity determined against Enterococcus faecalis ATCC 49757; format: functional; method in brief: as §1
# Enterococcus faecium [7] = experiment: Antibacterial activity determined against Enterococcus faecium ATCC 6569; format: functional; method in brief: as §1
# [8] = Inhibition of bacterial transcription/translation
# Escherichia coli = experiment: Antibacterial activity determined against Escherichia coli; format: functional; method in brief: as §1
structure (smiles),measurement,setting,value
Clc1cc2nc(C3CCNCC3)n(Cc3ccc(CNCCCn4ccnc4)cc3)c2cc1Cl,MIC,Staphylococcus aureus,12 µM
same,MIC,Enterococcus faecalis [1],12 µM
same,MIC,Enterococcus faecalis [2],6 µM
same,MIC,Enterococcus faecalis [3],6 µM
same,MIC,Enterococcus faecium [4],12 µM
same,MIC,Enterococcus faecalis [5],12 µM
same,MIC,Enterococcus faecalis [6],12 µM
same,MIC,Enterococcus faecium [7],6 µM
same,IC50,[8],> 100 µM
same,MIC,Escherichia coli,12 µM
